Assay results: ChEMBL document CHEMBL5036385, “Piperazinobenzodiazepinones: New Encephalitic Alphavirus Inhibitors via Ring Expansion of 2-Dichloromethylquinazolinones” (ACS Med Chem Lett, 2022)
Values after ≈ are worked out from the molar mass of the structure shown. Active and inactive are the calls of the source. No cut-off for these calls is given here.

Experiments:
[1] = system: Venezuelan equine encephalitis virus; assay: Antiviral activity against Venezuelan equine encephalitis virus infected in African green monkey Vero 76 cells assessed as reduction on virus yield at 5 uM after 18 hrs of post infection; type: functional
[2] = system: Eastern equine encephalitis virus; assay: Antiviral activity against eastern equine encephalitis virus infected in African green monkey Vero 76 cells assessed as virus induced cytopathic effect measured after 48 hrs; type: functional, organism-based; conditions: Vero 76, 48 h
[3] = system: Venezuelan equine encephalitis virus; assay: Antiviral activity against Venezuelan equine encephalitis virus infected in African green monkey Vero 76 cells assessed as virus induced cytopathic effect measured after 48 hrs; type: functional, organism-based; conditions: Vero 76, 48 h
[4] = system: Eastern equine encephalitis virus; assay: Antiviral activity against eastern equine encephalitis virus infected in African green monkey Vero 76 cells assessed as reduction on virus yield at 5 uM after 18 hrs of post infection; type: functional
Vero 76 = assay: Cytotoxicity against African green monkey Vero 76 assessed as reduction in cell viability measured after 72 hrs; type: cell-based; conditions: chlorocebus sabaeus, vero 76, 72 h
In short: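 Uninfected Vero 76 cells were exposed to compound, and viability was assessed 72 h post-treatment.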

[5] = system: Eastern equine encephalitis virus; assay: Antiviral activity against Eastern equine encephalitis virus co-culture with brain Primary neuron cells HNC001 as reduction on virus titre at 5 uM in Vero 76 cells measured after 18 hrs by TCID50-MTT assay; type: functional, organism-based
[6] = system: Venezuelan equine encephalitis virus; assay: Antiviral activity against Venezuelan equine encephalitis virus co-culture with brain Primary neuron cells HNC001 as reduction on virus titre at 5 uM in Vero 76 cells measured after 18 hrs by TCID50-MTT assay; type: functional, organism-based
[7] = Aqueous solubility of compound at pH 7.4 measured after 1460 min by HPLC analysis; type: physicochemical; conditions: buffer
In short: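 Kinetic solubility was measured in aqueous PBS buffer at pH 7.4.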

[8] = Metabolic stability in CD-1 mouse liver microsomes assessed as half life measured at 60 mins in presence of NADPH by LC-MS/MS analysis; type: ADME, Microsome; conditions: 1 h
In short: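 Half-life was determined from stability in CD-1 mouse liver microsomes.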

[9] = system: Eastern equine encephalitis virus; assay: Antiviral activity against Eastern equine encephalitis virus co-culture with brain Primary neuron cells HNC001 as reduction on virus titre at 1 uM in Vero 76 cells measured after 18 hrs by TCID50-MTT assay; type: functional, organism-based
[10] = system: Venezuelan equine encephalitis virus; assay: Antiviral activity against Venezuelan equine encephalitis virus co-culture with brain Primary neuron cells HNC001 as reduction on virus titre at 1 uM in Vero 76 cells measured after 18 hrs by TCID50-MTT assay; type: functional, organism-based

Structure (SMILES)	Activity [1]	EC50 [2] [µM]	EC50 [3] [µM]	Activity [4]	CC50 (Vero 76) [µM]	Activity [5]	Activity [6]	solubility kinetic at 24.33 h [7] [µM]	t1/2 [8] [min]	Activity [9]	Activity [10]
COc1cccc(N2C(=O)c3cc([N+](=O)[O-])ccc3N=C3C2N(C)CCN3C)c1 (configuration not stated)	2.4	0.5	0.53	5.7	> 30						
CN1CCN(C)C2C1=Nc1ccc([N+](=O)[O-])cc1C(=O)N2c1ccccc1 (configuration not stated)	2.6		0.12	5.7	> 30						
COc1ccc(N2C(=O)c3cc([N+](=O)[O-])ccc3N=C3C2N(C)CCN3C)cc1F (configuration not stated)	3.7		0.048	7.7	> 30	Active	Active	0.5 (≈ 0.207 µg/mL)	10		
CN1CCN(C)C2C1=Nc1ccc(C#N)cc1C(=O)N2c1ccccc1 (configuration not stated)		4.4	7		> 30						
COc1ccc(N2C(=O)c3cc(C#N)cc(-c4ccc(C)nc4)c3N=C3C2N(C)CCN3C)cc1F (racemic)	5.2	0.16	0.24	6.9	23.3	Active	Active	2 (≈ 0.969 µg/mL)	45	inactive	inactive
CN1CCN(C)C2C1=Nc1cc([N+](=O)[O-])ccc1C(=O)N2c1ccccc1 (configuration not stated)		> 30	> 30		> 30						
COc1ccc(N2C(=O)c3cc([N+](=O)[O-])ccc3N=C3C2N(C)CCN3C)cc1 (configuration not stated)	5.5	0.033		7.9	> 30	Active	Active	0.7 (≈ 0.277 µg/mL)	10		
COc1ccc(N2C(=O)c3cc(C#N)cc(Br)c3N=C3C2N(C)CCN3C)cc1F (configuration not stated)		3.2	4.1		> 30						
COc1ccc(N2C(=O)c3cc(C#N)cc(-c4ccc(C)nc4)c3N=C3[C@@H]2N(C)CCN3C)cc1F	2.7	0.26	0.33	5.9	> 30	Active	Active			inactive	inactive
COc1ccc(N2C(=O)c3cc([N+](=O)[O-])ccc3N=C3[C@H]2N(C)[C@H]2CCCC[C@@H]2N3C)cc1		3.8	5.6								
COc1ccc(N2C(=O)c3cc([N+](=O)[O-])ccc3N=C3C2N(Cc2ccccc2)CCN3C)cc1 (configuration not stated)		3.2	3		> 30						
COc1ccc(N2C(=O)c3cc([N+](=O)[O-])ccc3N=C3C2N(Cc2ccccc2)CCN3Cc2ccccc2)cc1 (configuration not stated)		13.8	19.8		> 30						
COc1ccc(N2C(=O)c3cc(C#N)cc(-c4ccc(C)nc4)c3N=C3[C@H]2N(C)CCN3C)cc1F	6.1	0.3	0.5	5.2		Active	Active			inactive	inactive
COc1ccc(N2C(=O)c3cc(C#N)ccc3N=C3C2N(C)CCN3C)cc1 (configuration not stated)		2.5	4.2		> 30						
CN1CCN(C)C2C1=Nc1ccc(F)cc1C(=O)N2c1ccccc1 (configuration not stated)		> 30	> 30		> 30						
COc1ccc(N2C(=O)c3cc([N+](=O)[O-])ccc3N=C3C2N(C2CCCCC2)CCN3C)cc1 (configuration not stated)		6.2	7		> 30						
CN1CCN(C)C2C1=Nc1ccc([N+](=O)[O-])cc1C(=O)N2c1ccc(F)cc1 (configuration not stated)	2.9	0.11	0.15	6.1	> 30						
COc1ccc(N2C(=O)c3cc([N+](=O)[O-])ccc3N=C3[C@@H]2N(C)[C@@H]2CCCC[C@H]2N3C)cc1		4.5	4.7		> 30						
COc1ccc(N2C(=O)c3cc(C#N)cc(N4CCOCC4)c3N=C3C2N(C)CCN3C)cc1F (configuration not stated)	2.5	1.9	2.5	4	> 30						
